HSF1 activator: increases HSF-1 driven luciferase reporter signal; NIH3T3-HGL HSF-1 luciferase reporter, MG132, 8 h; 100% = twice DMSO control signal; activation, % at 9 µM; hit rate 1.7% among 300,000; AID 504408;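 active means mean replicate activation of at least 50% with a set share of replicates each reaching 50%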;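 further: 0% = median of the neutral control wells and 100% = twice that signal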
HSF1 inh: HSF1 inhibition. NIH3T3-HGL HSE-luciferase, MG132-induced, luminescence 8 h; active compounds read low. activity change, negative = inhibition, % at 7.5 µM (by protocol). hit rate 0.77% among 300,000;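 active means more than half of replicate wells show activity change below -50%, luminescence cut by over half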;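 further: luciferase reports HSF-1 transcriptional activity via heat shock element; 0% = median of DMSO wells and -100% = zero luminescence signal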
Jurkat NFkB inh: inhibitors of the PMA/ionomycin-induced NF-kB reporter in Jurkat cells | PMA/ionomycin-induced NF-kB luciferase reporter, luminescence | inhibition, % at 4 µM | hit rate 0.53% among 330,000; in the data active means inhibition above about 50%
T cruzi inh: T. cruzi replication inhibition; inhibition, % (test concentration not listed); hit rate 1.4% among 300,000; T. cruzi beta-gal in NIH3T3, luminescence, 90 h;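 active means mean inhibition across valid replicates above about 55%, limit read from the data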;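 further: signal also drops with host cell toxicity which is not excluded here; 0% = plate median of DMSO wells and 100% = zero luminescence signal; higher percent means less beta-gal luminescence so fewer parasites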
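System: mouse NIH/3T3 fibroblasts infected with β-gal-expressing T. cruzi Tulahuen C4 / Input: NIH/3T3 cells, 5,000 per well / Buffer or medium: Low-serum DMEM with 2% FBS / Probe or stimulus: 5000 reporter trypomastigotes per well / Schedule: ≥90 h infection period, 3 h prior cell attachment / Measured by: GalScreen luminescence, 60 min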
697 NFkB inh: inhibitors of the PMA/ionomycin-induced NF-kB reporter in 697 B cells. 697 B-cell NF-kB luciferase reporter, 16 h. inhibition, % at 4 µM. hit rate 0.33% among 330,000; in the data active means inhibition above about 35%
GPR7 antagonist: antagonists of human GPR7 (neuropeptides B/W receptor 1) | P48145 | GPR7-expressing cells, fluorescence antagonist assay | inhibition, % at 4.4 µM | hit rate 1.1% among 290,000; in the data active means inhibition above about 16%, passing the limit was not always enough;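 further: cells stimulated with the agonist NPW; 0% = agonist with vehicle and 100% = vehicle without agonist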
Target sequence (P48145 whole entry, looked up): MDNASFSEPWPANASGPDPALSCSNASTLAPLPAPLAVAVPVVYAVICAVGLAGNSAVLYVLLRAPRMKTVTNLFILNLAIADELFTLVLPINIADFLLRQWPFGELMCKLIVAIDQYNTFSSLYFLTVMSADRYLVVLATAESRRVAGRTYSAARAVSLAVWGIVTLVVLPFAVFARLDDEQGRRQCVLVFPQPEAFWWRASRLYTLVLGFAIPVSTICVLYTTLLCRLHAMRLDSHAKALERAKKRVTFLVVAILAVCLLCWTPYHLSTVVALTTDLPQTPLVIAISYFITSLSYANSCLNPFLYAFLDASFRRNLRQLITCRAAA
The depositor's hits bear a star. Compounds with a hit are over-represented: about 4.8% of the library has one in this group of screens.

Cc1ccsc1/C=N/NC(=O)c1sccc1C was read as HSF1 activator 63.8*, HSF1 inh 31.1, Jurkat NFkB inh -85.0, T cruzi inh -11.4, 697 NFkB inh -103.3 and GPR7 antagonist -2.7.
Cc1cccc(-c2cccc(NC(=O)C3CCCN(C(=O)c4csc(C)n4)C3)c2)c1 (stereo not given) was read as HSF1 activator 59.8*, HSF1 inh 38.5, Jurkat NFkB inh -9.8, T cruzi inh 25.0, 697 NFkB inh -46.7 and GPR7 antagonist 12.7.
CCOC(=O)c1c(NC(=O)CSC(=S)N(C)C)sc(C)c1C was read as HSF1 activator 84.8*, HSF1 inh 47.6, Jurkat NFkB inh 1.0, T cruzi inh 16.0, 697 NFkB inh 0.2 and GPR7 antagonist -16.9.
`N#C/C(=C/c1cccn1-c1cccc(C(=O)O)c1)c1ccc(F)cc1` gave HSF1 activator 14.3, HSF1 inh 6.2, T cruzi inh 0.0 and GPR7 antagonist -12.3.
For CC1CC1C(=O)OCC(=O)NC(=O)NC12CC3CC(CC(C3)C1)C2 (stereo not given) the results were HSF1 activator 20.1, HSF1 inh 0.5, Jurkat NFkB inh -39.7, T cruzi inh 1.1, 697 NFkB inh -23.8 and GPR7 antagonist -6.2.
Screening COc1cc(NC(=O)COC(=O)Cc2ccc(-c3ccccc3)cc2)cc(OC)c1 returned HSF1 activator 4.5, HSF1 inh 9.8, Jurkat NFkB inh 0.6, T cruzi inh 4.2, 697 NFkB inh -11.4 and GPR7 antagonist -5.7.
For Cc1ccc(OCC(=O)Nc2ccccc2C(=O)N2CCCCC2)cc1 the results were HSF1 activator -63.9, HSF1 inh -53.3*, Jurkat NFkB inh 16.0, T cruzi inh -5.4, 697 NFkB inh 21.4 and GPR7 antagonist -12.6.
Cc1ccc2c(cnn2C(=O)CCCC(=O)NC(C)c2ccccc2)c1 (stereo not given) was read as HSF1 activator -5.8, HSF1 inh 2.8, Jurkat NFkB inh 3.9, T cruzi inh -11.6, 697 NFkB inh -64.7 and GPR7 antagonist -2.8.
`CCOc1ccc(CN(C)C(=O)CNC(=O)c2ccc3ccccc3c2)cc1OC` gave HSF1 activator 84.2*, HSF1 inh 21.2, Jurkat NFkB inh -12.8, T cruzi inh -2.7, 697 NFkB inh 14.8 and GPR7 antagonist -7.2.
For Cc1cc(OCC(=O)OCC(=O)NC2CCCCC2C)ccc1Cl (stereo not given) the results were Jurkat NFkB inh 1.8 and 697 NFkB inh 11.7.
For COc1cc(C2CC(c3cccs3)=NN2C(=O)CCl)ccc1OC(F)F (stereo not given) the results were HSF1 activator -72.5, HSF1 inh -67.1*, Jurkat NFkB inh -14.0, T cruzi inh 61.0*, 697 NFkB inh -4.9 and GPR7 antagonist 1.1.
For COc1ccc(C(=O)N/N=C/c2ccccc2OC(=O)c2ccccc2)cc1 the results were HSF1 activator 9.9, HSF1 inh 0.3, Jurkat NFkB inh -35.0, T cruzi inh 35.7, 697 NFkB inh -105.7 and GPR7 antagonist 7.3.
For O=c1[nH]c(CCl)nc2cc(-c3ccc(F)cc3)sc12 the results were HSF1 activator 52.6*, HSF1 inh 17.5, Jurkat NFkB inh -121.3, T cruzi inh -20.1, 697 NFkB inh -126.6 and GPR7 antagonist 2.4.
`Cc1c(NC(=S)NC(=O)c2ccccc2)c(=O)n(-c2ccccc2)n1C` gave HSF1 activator 12.7, HSF1 inh 5.0, Jurkat NFkB inh 6.5, T cruzi inh 1.0 and 697 NFkB inh 3.3.
`CC(=O)Oc1cccc(C(=O)Nc2ccc3c(c2)C(=O)N(CC2CCCO2)C3=O)c1` (stereo not given) gave HSF1 activator 71.8*, HSF1 inh 37.7, Jurkat NFkB inh 3.4, T cruzi inh 8.4, 697 NFkB inh -26.5 and GPR7 antagonist -2.9.
O=c1sc(/C=N/Nc2ccccc2)c(Cl)n1Cc1ccccc1 was read as HSF1 activator 149.3*, HSF1 inh 119.4, Jurkat NFkB inh -54.3, T cruzi inh 50.0, 697 NFkB inh 1.9 and GPR7 antagonist -2.2.
Cc1nn2c(NCCCN(C)C)c3c(nc2c1-c1ccccc1)CCC3 was read as HSF1 activator 7.3, HSF1 inh 2.1, Jurkat NFkB inh -5.1, T cruzi inh 68.9*, 697 NFkB inh 15.5 and GPR7 antagonist 0.4.
For O=C(/C(N=Nc1cccc(C(F)(F)F)c1)=C(/O)c1cccs1)C(F)(F)F the results were HSF1 activator 26.1, HSF1 inh 8.1, Jurkat NFkB inh -59.1, T cruzi inh 10.2, 697 NFkB inh -113.3 and GPR7 antagonist -10.7.
`COc1cc(/C=N/n2c(=S)[nH]nc(C)c2=O)cc([N+](=O)[O-])c1O` gave HSF1 activator 5.1, HSF1 inh 0.3, Jurkat NFkB inh -5.9, T cruzi inh 1.6, 697 NFkB inh 4.5 and GPR7 antagonist -5.7.
`COCCn1c(=NC(=O)c2cc(-c3cccs3)nc3ccccc23)sc2cc(S(N)(=O)=O)ccc21` gave HSF1 activator 26.9, HSF1 inh 3.7, Jurkat NFkB inh -3.0, T cruzi inh 67.0*, 697 NFkB inh -31.6 and GPR7 antagonist -0.1.
Screening CCOC(=O)c1c(N)sc2c(NC(C)=O)cccc12 returned HSF1 activator -2.8, HSF1 inh -6.2, Jurkat NFkB inh -0.7, T cruzi inh 1.3, 697 NFkB inh -14.9 and GPR7 antagonist -7.8.
Screening O=[N+]([O-])c1cccc(-c2nc(-c3ccccn3)no2)c1 returned HSF1 activator 53.6*, HSF1 inh 20.3, Jurkat NFkB inh -125.9, T cruzi inh 0.6, 697 NFkB inh -113.3 and GPR7 antagonist -8.5.
`COCCN(C(=O)COC(=O)/C=C/c1ccc(OC)c(OC)c1)c1c(N)n(Cc2ccccc2)c(=O)[nH]c1=O` gave HSF1 activator 12.7, HSF1 inh -2.8, Jurkat NFkB inh 12.3, T cruzi inh -8.8 and 697 NFkB inh 4.2.
`O=C(CSc1cccc2cccnc12)N1CCCC1` gave HSF1 activator 59.6*, HSF1 inh 57.4, Jurkat NFkB inh 12.6, T cruzi inh 60.8*, 697 NFkB inh -4.2 and GPR7 antagonist 0.6.
For C=CCOc1ccc(/C=N/N2C(=O)C(CC(=O)Nc3ccc(F)cc3F)SC2=NC)cc1 (stereo not given) the results were HSF1 activator 53.9*, HSF1 inh 29.5, Jurkat NFkB inh -20.8, T cruzi inh 11.1, 697 NFkB inh -17.5 and GPR7 antagonist -5.0.
`CC(C)CC1NC(=O)c2ccccc2-n2c1nc1ccc(F)cc1c2=O` (stereo not given) gave Jurkat NFkB inh 5.5 and 697 NFkB inh 7.2.
`CNC(=O)c1ccsc1NC(=O)c1ccc(Cl)s1` gave HSF1 activator -72.3, HSF1 inh -66.2*, Jurkat NFkB inh -3.3, T cruzi inh 5.0, 697 NFkB inh 6.9 and GPR7 antagonist -7.0.
For CCC(CC)COC(=O)C(C#N)c1nc2ccccc2nc1N1CCN(CC)CC1 (stereo not given) the results were HSF1 activator 19.2, HSF1 inh -4.4, Jurkat NFkB inh 10.6, T cruzi inh 55.0*, 697 NFkB inh 15.5 and GPR7 antagonist 3.9.
`O=c1[nH]c2c(=O)[nH]cnc2nc1-c1ccccc1` gave HSF1 activator 7.7, HSF1 inh 3.7, Jurkat NFkB inh 2.2, T cruzi inh 4.3 and 697 NFkB inh 16.7.
For COC1CCCN(C(=O)c2ccc(OC3CCN(CCc4ccccc4)CC3)cc2)C1 (stereo not given) the results were HSF1 activator -77.5, HSF1 inh -74.5*, Jurkat NFkB inh -11.3, T cruzi inh -6.2, 697 NFkB inh 5.8 and GPR7 antagonist -0.4.
Cc1csc(SCC(=O)Nc2sccc2C(N)=O)n1 was read as HSF1 activator 8.8, HSF1 inh 13.0, Jurkat NFkB inh -38.1, T cruzi inh 1.5, 697 NFkB inh -32.8 and GPR7 antagonist -7.8.

Assay outcomes as filed in PubChem BioAssay.
